# Source: PMC10582670 (Clinical and Translational Science, 2023)
# Several values for one entry are separate records, joined by “and”; a condition that tells them apart may be missing. Identical values can stand only once.
# System: healthy volunteers
# Assay: Safety and tolerability
# Format: in vivo, human
# Outline: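 Healthy volunteers aged 18–55 y, BMI 18–30 kg/m², randomised double-blind 8:2 to once-daily oral drug or placebo for up to 14 days, with follow-up visits on days 21 and 42. Treatment-emergent AEs coded with MedDRA 23.1 and graded with the WHO toxicity scale, alongside ECGs, laboratory tests and vital signs. The safety population was all subjects receiving at least one dose.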
# [1] = SAD (fasted) All GDC-8264, n = 28
compound,measurement,setting,value
O=C(c1nc2n(n1)[C@H](c1ccccc1)C[C@@H]2F)C1CC1 [GDC‐8264],No. of TEAEs,"SAD (fasted) 75 mg, n = 5",8
same,No. of deaths,"SAD (fasted) 75 mg, n = 5",0 no. of subjects (%)
same,No. of subjects with at least one Related TEAE,"SAD (fasted) 75 mg, n = 5",1 (20.0) no. of subjects (%)
same,No. of subjects with at least one Serious TEAE,"SAD (fasted) 75 mg, n = 5",0 no. of subjects (%)
same,No. of subjects with at least one TEAE,"SAD (fasted) 75 mg, n = 5",3 (60.0) no. of subjects (%)
same,No. of subjects withdrawn from study due to a TEAE,"SAD (fasted) 75 mg, n = 5",0 no. of subjects (%)
same,TEAE Abdominal pain,"SAD (fasted) 75 mg, n = 5",0 no. of subjects (%)
same,TEAE Back pain,"SAD (fasted) 75 mg, n = 5",1 (20.0) no. of subjects (%)
same,TEAE Catheter site pain,"SAD (fasted) 75 mg, n = 5",0 no. of subjects (%)
same,TEAE Dermatitis contact,"SAD (fasted) 75 mg, n = 5",2 (40.0) no. of subjects (%)
same,TEAE Diarrhea,"SAD (fasted) 75 mg, n = 5",0 no. of subjects (%)
same,TEAE Dizziness,"SAD (fasted) 75 mg, n = 5",0 no. of subjects (%)
same,TEAE Dyspepsia,"SAD (fasted) 75 mg, n = 5",0 no. of subjects (%)
same,TEAE Gastrointestinal sounds abnormal,"SAD (fasted) 75 mg, n = 5",1 (20.0) no. of subjects (%)
same,TEAE Gingivitis,"SAD (fasted) 75 mg, n = 5",0 no. of subjects (%)
same,TEAE Headache,"SAD (fasted) 75 mg, n = 5",0 no. of subjects (%)
same,TEAE Medical device site dermatitis,"SAD (fasted) 75 mg, n = 5",0 no. of subjects (%)
same,TEAE Myalgia,"SAD (fasted) 75 mg, n = 5",1 (20.0) no. of subjects (%)
same,TEAE Nausea,"SAD (fasted) 75 mg, n = 5",2 (40.0) no. of subjects (%)
same,TEAE Presyncope,"SAD (fasted) 75 mg, n = 5",0 no. of subjects (%)
same,TEAE Somnolence,"SAD (fasted) 75 mg, n = 5",0 no. of subjects (%)
same,No. of TEAEs,"SAD (fasted) 150 mg, n = 5",6
same,No. of deaths,"SAD (fasted) 150 mg, n = 5",0 no. of subjects (%)
same,No. of subjects with at least one Related TEAE,"SAD (fasted) 150 mg, n = 5",3 (60.0) no. of subjects (%)
same,No. of subjects with at least one Serious TEAE,"SAD (fasted) 150 mg, n = 5",0 no. of subjects (%)
same,No. of subjects with at least one TEAE,"SAD (fasted) 150 mg, n = 5",4 (80.0) no. of subjects (%)
same,No. of subjects withdrawn from study due to a TEAE,"SAD (fasted) 150 mg, n = 5",0 no. of subjects (%)
same,TEAE Abdominal pain,"SAD (fasted) 150 mg, n = 5",0 no. of subjects (%)
same,TEAE Back pain,"SAD (fasted) 150 mg, n = 5",0 no. of subjects (%)
same,TEAE Catheter site pain,"SAD (fasted) 150 mg, n = 5",0 no. of subjects (%)
same,TEAE Dermatitis contact,"SAD (fasted) 150 mg, n = 5",1 (20.0) no. of subjects (%)
same,TEAE Diarrhea,"SAD (fasted) 150 mg, n = 5",0 no. of subjects (%)
same,TEAE Dizziness,"SAD (fasted) 150 mg, n = 5",0 no. of subjects (%)
same,TEAE Dyspepsia,"SAD (fasted) 150 mg, n = 5",0 no. of subjects (%)
same,TEAE Gastrointestinal sounds abnormal,"SAD (fasted) 150 mg, n = 5",1 (20.0) no. of subjects (%)
same,TEAE Gingivitis,"SAD (fasted) 150 mg, n = 5",0 no. of subjects (%)
same,TEAE Headache,"SAD (fasted) 150 mg, n = 5",1 (20.0) no. of subjects (%)
same,TEAE Medical device site dermatitis,"SAD (fasted) 150 mg, n = 5",0 no. of subjects (%)
same,TEAE Myalgia,"SAD (fasted) 150 mg, n = 5",0 no. of subjects (%)
same,TEAE Nausea,"SAD (fasted) 150 mg, n = 5",1 (20.0) no. of subjects (%)
same,TEAE Presyncope,"SAD (fasted) 150 mg, n = 5",0 no. of subjects (%)
same,TEAE Somnolence,"SAD (fasted) 150 mg, n = 5",0 no. of subjects (%)
same,No. of TEAEs,"SAD (fasted) 225 mg, n = 6",7
same,No. of deaths,"SAD (fasted) 225 mg, n = 6",0 no. of subjects (%)
same,No. of subjects with at least one Related TEAE,"SAD (fasted) 225 mg, n = 6",0 no. of subjects (%)
same,No. of subjects with at least one Serious TEAE,"SAD (fasted) 225 mg, n = 6",0 no. of subjects (%)
same,No. of subjects with at least one TEAE,"SAD (fasted) 225 mg, n = 6",3 (50.0) no. of subjects (%)
same,No. of subjects withdrawn from study due to a TEAE,"SAD (fasted) 225 mg, n = 6",0 no. of subjects (%)
same,TEAE Abdominal pain,"SAD (fasted) 225 mg, n = 6",0 no. of subjects (%)
same,TEAE Back pain,"SAD (fasted) 225 mg, n = 6",0 no. of subjects (%)
same,TEAE Catheter site pain,"SAD (fasted) 225 mg, n = 6",0 no. of subjects (%)
same,TEAE Dermatitis contact,"SAD (fasted) 225 mg, n = 6",0 no. of subjects (%)
same,TEAE Diarrhea,"SAD (fasted) 225 mg, n = 6",0 no. of subjects (%)
same,TEAE Dizziness,"SAD (fasted) 225 mg, n = 6",0 no. of subjects (%)
same,TEAE Dyspepsia,"SAD (fasted) 225 mg, n = 6",0 no. of subjects (%)
same,TEAE Gastrointestinal sounds abnormal,"SAD (fasted) 225 mg, n = 6",0 no. of subjects (%)
same,TEAE Gingivitis,"SAD (fasted) 225 mg, n = 6",0 no. of subjects (%)
same,TEAE Headache,"SAD (fasted) 225 mg, n = 6",0 no. of subjects (%)
same,TEAE Medical device site dermatitis,"SAD (fasted) 225 mg, n = 6",2 (33.3) no. of subjects (%)
same,TEAE Myalgia,"SAD (fasted) 225 mg, n = 6",1 (16.7) no. of subjects (%)
same,TEAE Nausea,"SAD (fasted) 225 mg, n = 6",0 no. of subjects (%)
same,TEAE Presyncope,"SAD (fasted) 225 mg, n = 6",1 (16.7) no. of subjects (%)
same,TEAE Somnolence,"SAD (fasted) 225 mg, n = 6",0 no. of subjects (%)
same,No. of TEAEs,[1],33
same,No. of deaths,[1],0 no. of subjects (%)
same,No. of subjects with at least one Related TEAE,[1],4 (14.3) no. of subjects (%)
same,No. of subjects with at least one Serious TEAE,[1],0 no. of subjects (%)
same,No. of subjects with at least one TEAE,[1],19 no. of subjects (%) and 19 (67.9) no. of subjects (%)
same,No. of subjects withdrawn from study due to a TEAE,[1],0 no. of subjects (%)
same,TEAE Abdominal pain,[1],2 (7.1) no. of subjects (%)
same,TEAE Back pain,[1],1 (3.6) no. of subjects (%)
same,TEAE Catheter site pain,[1],1 (3.6) no. of subjects (%)
same,TEAE Dermatitis contact,[1],4 (14.3) no. of subjects (%)
same,TEAE Diarrhea,[1],0 no. of subjects (%)
same,TEAE Dyspepsia,[1],1 (3.6) no. of subjects (%)
same,TEAE Gastrointestinal sounds abnormal,[1],2 (7.1) no. of subjects (%)
same,TEAE Gingivitis,[1],0 no. of subjects (%)
same,TEAE Headache,[1],4 (14.3) no. of subjects (%)
same,TEAE Medical device site dermatitis,[1],2 (7.1) no. of subjects (%)
same,TEAE Myalgia,[1],2 (7.1) no. of subjects (%)
same,TEAE Nausea,[1],3 (10.7) no. of subjects (%)
same,TEAE Presyncope,[1],2 (7.1) no. of subjects (%)
same,TEAE Somnolence,[1],0 no. of subjects (%)
same,No. of TEAEs,"SAD (high fat) 75 mg, n = 5",4
same,No. of deaths,"SAD (high fat) 75 mg, n = 5",0 no. of subjects (%)
same,No. of subjects with at least one Related TEAE,"SAD (high fat) 75 mg, n = 5",0 no. of subjects (%)
same,No. of subjects with at least one Serious TEAE,"SAD (high fat) 75 mg, n = 5",0 no. of subjects (%)
same,No. of subjects with at least one TEAE,"SAD (high fat) 75 mg, n = 5",2 (40.0) no. of subjects (%)
same,No. of subjects withdrawn from study due to a TEAE,"SAD (high fat) 75 mg, n = 5",0 no. of subjects (%)
same,TEAE Abdominal pain,"SAD (high fat) 75 mg, n = 5",0 no. of subjects (%)
same,TEAE Back pain,"SAD (high fat) 75 mg, n = 5",0 no. of subjects (%)
same,TEAE Catheter site pain,"SAD (high fat) 75 mg, n = 5",0 no. of subjects (%)
same,TEAE Dermatitis contact,"SAD (high fat) 75 mg, n = 5",1 (20.0) no. of subjects (%)
same,TEAE Diarrhea,"SAD (high fat) 75 mg, n = 5",0 no. of subjects (%)
same,TEAE Dizziness,"SAD (high fat) 75 mg, n = 5",0 no. of subjects (%)
same,TEAE Dyspepsia,"SAD (high fat) 75 mg, n = 5",0 no. of subjects (%)
same,TEAE Gastrointestinal sounds abnormal,"SAD (high fat) 75 mg, n = 5",0 no. of subjects (%)
same,TEAE Gingivitis,"SAD (high fat) 75 mg, n = 5",0 no. of subjects (%)
same,TEAE Headache,"SAD (high fat) 75 mg, n = 5",1 (20.0) no. of subjects (%)
same,TEAE Medical device site dermatitis,"SAD (high fat) 75 mg, n = 5",0 no. of subjects (%)
same,TEAE Myalgia,"SAD (high fat) 75 mg, n = 5",0 no. of subjects (%)
same,TEAE Nausea,"SAD (high fat) 75 mg, n = 5",1 (20.0) no. of subjects (%)
same,TEAE Presyncope,"SAD (high fat) 75 mg, n = 5",0 no. of subjects (%)
same,TEAE Somnolence,"SAD (high fat) 75 mg, n = 5",0 no. of subjects (%)
same,"changes in clinical laboratory results, vital signs, ECGs, or physical examinations",SAD and MAD stages,no significant changes
same,severity of adverse events in GDC-8264-treated subjects,both stages (SAD and MAD),mild
